Assay outcomes from PubChem BioAssay.
An excerpt weighted towards active compounds, which were near 5.5% of everything screened.
WT yeast gro inh – growth inhibition of WT yeast, mitochondrial fusion screen; mitochondrial fusion phenotypic screen, WT strain; inhibition, % at 10 µM; 190,000 compounds, 2.1% hits; in the data active = inhibition above about 58%; tested in S. cerevisiae
RAM inhibit – blocks the yeast RAM network; AID 868; S. cerevisiae dse1pr::URA3 reporter, 5-FOA growth OD615, 2 d; analog-sensitive cbk1-as2 kinase mutant strain; 190,000 compounds, 1.8% hits; inhibition, % at 50 µM;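 active = inhibition above a set limit, 3 SD over mean compound inhibition, cut at about 8.4% in these data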;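 note: 0% = DMSO-only wells with no growth and 100% = 10 µM 1-NA-PP1 full growth; inhibition rescues growth on 5-FOA so higher OD means more RAM inhibition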
Yeast life ext – yeast lifespan extension | S. cerevisiae growth with nicotinamide, OD615; deaD strain in restrictive glucose medium | 130,000 compounds, 0.68% hits | inhibition of the nicotinamide effect, % at 10 µM;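 active = inhibition above a set limit, placed 3 SD over the median of all compounds, cut at about 26% in these data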;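 note: 0% = nicotinamide-treated wells and 100% = cells grown without nicotinamide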
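Measured by: optical density (absorbance) at 615 nm; System: modified budding yeast, DeaD strain; Medium: restrictive CSMM-D dextrose medium; Timing: 4 h preincubation then 48 h treatment at 30 °C.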
Yeast growth inh – reduces growth of yeast BB579 in restrictive medium | S. cerevisiae BB579 growth, OD615, 48 h | inhibition, % at 10 µM | 140,000 compounds, 0.51% hits | AID 804;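 active = inhibition above a set limit, 3 SD over the mean compound inhibition, cut at about 44% in these data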
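test system = yeast BB579 (DeaD) | buffer or medium = restrictive CSMM-D medium | doses = single compound dose of 10 µM, 0.25% DMSO final | times = 4 h preincubation and 48 h exposure at 30 °C | technique = culture absorbance at 615 nm | benchmarks = amphotericin B 10 µg/mL, positive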
KCC2 mod – modulators of human KCC2 chloride dependent transport; 190,000 compounds, 2.2% hits; Q9H2X9; B-score of Tl+ flux slope (higher = more flux/activation; lower = inhibition) at 10 µM; KCC2 cells, thallium flux FluoZin-2 fluorescence;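 active = thallium flux slope and its plate-corrected score both differing from the plate sample mean at a set confidence after two filtering rounds, in either direction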;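 note: slope of fluorescence scaled to starting intensity during 10 to 20 s after thallium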
Target sequence (Q9H2X9 whole entry, looked up): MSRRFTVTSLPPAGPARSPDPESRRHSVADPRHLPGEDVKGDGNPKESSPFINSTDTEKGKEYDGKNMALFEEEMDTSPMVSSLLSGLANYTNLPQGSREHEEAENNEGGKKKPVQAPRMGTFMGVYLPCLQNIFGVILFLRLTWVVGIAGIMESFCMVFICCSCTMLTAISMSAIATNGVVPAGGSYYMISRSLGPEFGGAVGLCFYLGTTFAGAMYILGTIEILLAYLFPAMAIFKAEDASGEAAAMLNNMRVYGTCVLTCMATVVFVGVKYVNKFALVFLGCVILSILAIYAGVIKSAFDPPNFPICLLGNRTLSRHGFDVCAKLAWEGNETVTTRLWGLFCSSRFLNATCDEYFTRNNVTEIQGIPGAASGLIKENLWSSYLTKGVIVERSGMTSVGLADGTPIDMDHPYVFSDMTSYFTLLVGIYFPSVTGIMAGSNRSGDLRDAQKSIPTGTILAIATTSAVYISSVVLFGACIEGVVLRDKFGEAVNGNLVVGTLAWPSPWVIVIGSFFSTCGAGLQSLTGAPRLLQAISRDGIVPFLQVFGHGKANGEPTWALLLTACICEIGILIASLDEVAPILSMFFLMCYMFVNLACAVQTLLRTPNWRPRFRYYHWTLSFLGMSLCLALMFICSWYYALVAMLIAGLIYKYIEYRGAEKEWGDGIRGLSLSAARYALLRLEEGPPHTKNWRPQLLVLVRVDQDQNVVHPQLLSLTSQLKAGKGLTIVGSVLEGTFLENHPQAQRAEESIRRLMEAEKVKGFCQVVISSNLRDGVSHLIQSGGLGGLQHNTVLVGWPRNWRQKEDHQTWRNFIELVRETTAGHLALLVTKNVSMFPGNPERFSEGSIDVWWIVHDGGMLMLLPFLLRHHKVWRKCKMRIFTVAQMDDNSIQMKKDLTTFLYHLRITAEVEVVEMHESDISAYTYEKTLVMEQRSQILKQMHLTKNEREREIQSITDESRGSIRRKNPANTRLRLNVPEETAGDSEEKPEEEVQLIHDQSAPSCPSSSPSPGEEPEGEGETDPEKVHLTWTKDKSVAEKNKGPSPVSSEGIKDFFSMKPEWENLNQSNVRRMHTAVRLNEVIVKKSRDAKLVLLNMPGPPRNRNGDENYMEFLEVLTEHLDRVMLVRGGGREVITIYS
KCC2 secondary – confirmation of human KCC2 transport modulators. shares compounds with KCC2 mod. HEK293-KCC2, thallium flux, FluoZin2 fluorescence; active compounds read high. normalised thallium flux (F/F0 slope) at 10 µM. 3,700 compounds, 15% hits. AID 1713;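 active = thallium flux slope above the same plate's solvent-only control mean plus 3 SD; inconclusive = the two replicate wells disagree; inactive = no significant difference from solvent-only control wells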
KCC2 bumet counter – thallium flux persisting under bumetanide in KCC2 cells, counter-screen secondary assay; shares compounds with KCC2 mod; HEK293-KCC2 + bumetanide/ouabain, thallium flux FluoZin2; active compounds read high; normalized thallium flux at 10 µM; 3,700 compounds, 49% hits; AID 1714;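 active = thallium entry rate above the same plate's blocked-transporter control wells by more than 3 SD; inconclusive = the two repeat wells disagree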;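 note: raw slope of fluorescence over initial fluorescence between 10 and 20 s after thallium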
KCC2 sec2 – confirmation of human KCC2 transport modulators. AID 1715. HEK293-KCC2, thallium flux FluoZin2 fluorescence; actives lie on both sides; F/F0 rise rate, 10–20 s post-thallium. 3,700 compounds, 23% hits. normalized thallium flux at 10 µM. shares compounds with KCC2 mod;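 active = thallium flux slope more than 3 SD above or below the plate's solvent-only control mean, mostly below; inconclusive = the two repeat wells disagreed; inactive = no significant shift from solvent-only controls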;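 note: raw slope with 0.1% DMSO as baseline and bumetanide as block control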
HEK293 Tl flux – counter-screen for KCC2 modulators: effect in parental HEK293 cells. shares compounds with KCC2 mod. 3,700 compounds, 46% hits. thallium flux rate (normalised fluorescence) at 10 µM. thallium flux FluoZin2, ouabain; baseline-ratio fluorescence slope, 10–20 s after thallium. AID 1716;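 active = thallium flux rate significantly above the same plate's solvent-only control wells, beyond their mean plus 3 SD; inconclusive = the two replicate wells gave conflicting results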
KCC2 ouabain – modulates human KCC2 on retest with ouabain; shares compounds with KCC2 mod; HEK293-KCC2, thallium flux FluoZin2 fluorescence; bidirectional: low = inhibitor, high = activator; raw Tl+ flux slope (below DMSO = inhibition, above = activation) at 10 µM; 3,700 compounds, 48% hits;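 active = thallium flux slope beyond 3 SD from same-plate DMSO control mean in most replicates, usually higher, sometimes lower; inconclusive = repeat tests gave conflicting results; inactive = no significant difference from controls in most replicates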;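 note: slope of initial-normalized fluorescence between seconds 10 and 20 after thallium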
HEK293 Tl flux2 – parental HEK flux effect, counter-screen 2. shares compounds with KCC2 mod. HEK293 parental, thallium flux FluoZin-2 fluorescence slope. thallium flux slope at 10 µM. 3,700 compounds, 33% hits;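 active = thallium flux slope above the same plate's solvent-control mean plus 3 SD in both duplicate wells; inconclusive = duplicate wells that disagreed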;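 note: run without ouabain in cells lacking the KCC2 cotransporter; slope of fluorescence scaled to its starting value between 10 and 20 s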
An asterisk follows results filed as active; ? = inconclusive; · = no result given.

SMILES	WT yeast gro inh	RAM inhibit	Yeast life ext	Yeast growth inh	KCC2 mod	KCC2 secondary	KCC2 bumet counter	KCC2 sec2	HEK293 Tl flux	KCC2 ouabain	HEK293 Tl flux2
CCc1c(O)c(/C(C)=N\O)c(=O)n(-c2ccccc2)c1-c1ccccc1	-20	5	-5	-13	0	·	·	·	·	·	·
O=C(/C=N/NC(=O)c1ccccc1Br)c1ccccc1	-5	3	·	·	8*	0.0068	0.019*	0.031	0.02*	?	0.018*
Cc1cc(Cl)ccc1NC(=S)NCCN1CCOCC1	3	2	1	-13	-0.015	·	·	·	·	·	·
Cc1ccc(OCC(=O)NNC(=O)CSc2ncnc3sc(C)c(C)c23)cc1	-7	1	·	·	13*	0.012	0.016*	0.035	0.02*	0.029*	0.013*
Brc1ccc(-c2csc(Nc3nc(-c4ccc(Br)cc4)cs3)n2)cc1	·	·	·	·	19*	0.01	0.025*	0.035	0.014*	0.027	0.012*
CC(C)n1c(CSCc2ccc(Cl)cc2Cl)n[nH]c1=S	65*	1	·	·	9.3*	0.01	0.083*	0.034	0.028*	0.053*	0.013*
COCc1ccc(C(=O)N2CCCC(C(=O)c3cc(F)ccc3F)C2)s1 (stereo not drawn)	-4	5	·	·	0.047	·	·	·	·	·	·
O=C(Nc1ccc(Cc2ccncc2)cc1)c1cccc([N+](=O)[O-])c1	16	1	1	-42	-4.2*	0.0049	?	0.024*	0.0079	?	0.011
COC(=O)COc1c(Cl)cc(Cl)c2ccc(C)nc12	4	-1	·	·	6.2*	0.016	0.011*	0.03	0.011*	0.019	0.014*
CC(C)[C@H](CO)N(Cc1cccc(F)c1)c1nc(Nc2cccc(Cl)c2)c2ncn(C(C)C)c2n1	·	·	·	·	0.25	·	·	·	·	·	·
COc1ccc(-c2csc(N(CC3CCCO3)C(=O)c3ccccc3)n2)cc1 (stereo not drawn)	15	5	·	·	0.72	·	·	·	·	·	·
C=CCN(CC=C)C(=S)NC(=O)c1ccc(OC)cc1	27	-1	·	·	71*	0.053*	0.12*	0.09*	0.099*	0.093*	0.096*
Cc1cccc(NC(=O)c2cc([N+](=O)[O-])ccc2Cl)c1O	5	2	·	·	-3.6	·	·	·	·	·	·
CC(=O)N1CCN(c2ccccc2NC(=O)COc2ccc(Cl)cc2Cl)CC1	0	2	-11	-19	-1.7	·	·	·	·	·	·
O=C(COC(=O)CNC(=O)c1sc2ccccc2c1Cl)Nc1c(Cl)cc(Cl)cc1Cl	0	3	5	-20	-0.48	·	·	·	·	·	·
O=C(NNc1nc(-c2ccc(F)cc2)cs1)c1ccccc1	12	2	·	·	-4.2*	0.01	0.0074	0.028*	0.0048	0.017*	0.011
CN(C)CCCn1c(SCC(=O)N2CC(=O)Nc3ccccc32)nc2ccccc2c1=O	-7	0	·	·	1.3	·	·	·	·	·	·
Cc1cc(=O)n(Cc2ccc(OC(C)C)cc2)c(=S)[nH]1	-9	0	·	·	·	?	0.015*	0.032	0.016*	?	0.012
CCOc1cc(NC(=S)NCCCN2CCOCC2)c(OCC)cc1NC(=O)C1CC1	-4	1	-2	-16	0.46	·	·	·	·	·	·
Cc1ccc(C)c(Cn2c(O)c(N=NC(=S)Nc3ccccc3F)c3ccccc32)c1	-21	3	·	·	4	·	·	·	·	·	·
O=C(CN(C1CCCCC1)S(=O)(=O)c1ccc(Cl)cc1)NCc1ccncc1	11	-1	-15	31	-1.2	·	·	·	·	·	·
O=C1CCN(S(=O)(=O)c2ccccc2)CCN1CCOCc1ccc(Cl)cc1	·	·	·	·	-0.51	·	·	·	·	·	·
Cc1ccc2c(c1)N(Cc1ccncc1)C(=O)C(C)O2 (stereo not drawn)	-4	0	-2	-22	-0.19	·	·	·	·	·	·
O=C1CSC(=Nc2ccccc2)N1	11	4	-9	-1	5.7*	0.0079	?	0.033	0.008	0.022	?
COc1ccc(-c2nc(Cn3c(SCc4ccc(F)cc4)nc4ccncc43)c(C)o2)cc1OC	-10	-1	-5	-27	-3.5*	0.0083	0.0057	0.031	?	?	0.011
SMILES	WT yeast gro inh	RAM inhibit	Yeast life ext	Yeast growth inh	KCC2 mod	KCC2 secondary	KCC2 bumet counter	KCC2 sec2	HEK293 Tl flux	KCC2 ouabain	HEK293 Tl flux2
CS/C(=C/[N+](=O)[O-])Nc1cccc2c1C(C)CC2(C)C (stereo not drawn)	-13	1	·	·	-5.1*	0.0083	?	0.032	0.0068	0.014*	0.011
Cc1ccc(NC(=O)Cc2ccc(F)cc2)cc1	6	3	-17	-38	2.6*	0.0085	0.006	0.035	0.0038	0.02	0.011
CC(/C=C/c1ccccc1)=N/NC(=O)c1cccc(Br)c1	52	0	·	·	11*	0.011	0.037*	0.03	0.037*	0.03*	0.014*
O=C1NC(=NCc2ccccc2)S/C1=C/c1ccc(O)cc1	-19	8	0	-35	-3.4	·	·	·	·	·	·
CCCCC(=O)Nc1ccc(C(=O)NN2C(=O)c3ccccc3C2=O)cc1	-10	1	-7	-16	·	·	·	·	·	·	·
CCCOc1ccc(C(=O)NC(=S)NNC(=O)c2c(-c3ccccc3)noc2C)cc1	·	·	·	·	62*	0.021*	0.065*	?	0.045*	0.04*	0.04*
Cc1[nH]n(-c2ccccc2)c(=O)c1C(=O)c1ccc(Cl)cc1	·	·	·	·	11*	0.0072	0.021*	0.04*	0.022*	0.03*	0.024*
CN(C)S(=O)(=O)c1cccc(NC(=O)COC(=O)c2cc3ccccc3oc2=O)c1	·	·	·	·	-0.73	·	·	·	·	·	·
Cc1c(Cl)cccc1NC(=S)N1CCC(C(N)=O)(N2CCCCC2)CC1	3	-1	4	-58	0.85	·	·	·	·	·	·
Fc1ccc(Nc2nc(Oc3ccccc3F)nc(N3CCCC3)n2)cc1	8	3	-16	-16	·	0.0073	0.0064	0.029	0.007	0.02	0.0097
CCCCn1nnnc1SCC(=O)NCc1ccco1	-5	2	-20	-2	4.5*	0.0086	0.0067	0.031	0.0073	0.021	?
S=c1[nH]nc(CCc2ccccc2)n1-c1ccc(Cl)cc1	33	1	·	·	1	·	·	·	·	·	·
Cn1cc([N+](=O)[O-])c(C(=O)N(Cc2ccccc2)Cc2ccccc2)n1	3	0	-1	-27	0.49	·	·	·	·	·	·
NNc1nc2sc3c(c2c(=O)n1Cc1ccccc1)CCC3	·	·	·	·	4.1*	0.012	0.017*	0.037	?	?	0.012
